From ChEMBL document CHEMBL1629540 (J Med Chem, 2010)

Tests used:
[1] = molecular target: Glutamate receptor ionotropic, kainate 3 (Rattus norvegicus, UniProt P42264); assay: Displacement of [3H[SYM2081 from rat recombinant GluK3a expressed in […] cells; assay type: cell-based
Summary of the method: (§1)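 Competition binding to membranes from Sf9 cells infected with recombinant baculovirus encoding rat GluK subunits. Radioligand 1-5 nM [3H]SYM2081 (47.9 Ci/mmol), 12-16 ligand concentrations. At least three experiments, each in triplicate, reported as Ki mean ± SEM.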

[2] = molecular target: Glutamate receptor ionotropic, kainate 2 (Rattus norvegicus, UniProt P42260); assay: Displacement of [3H[SYM2081 from rat recombinant GluK2(VCR)a expressed in […] cells; assay type: cell-based; summary of the method: as §1
[3] = Displacement of [3H]AMPA from AMPA receptor in rat brain membrane; assay type: cell membranes
Summary of the method: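 Rat cortical synaptosomal membranes, competition with 5 nM [3H]AMPA (55.5 Ci/mmol). IC50 given as the antilog of the mean log value from three individual experiments.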

[4] = Displacement of [3H]KA from kainate receptor in rat brain membrane; assay type: cell membranes
Summary of the method: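 Rat cortical synaptosomal membranes, competition with 5 nM [3H]KA (58.0 Ci/mmol). IC50 given as the antilog of the mean log value from three individual experiments.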

[5] = molecular target: T1, Glutamate receptor 2 (Rattus norvegicus, UniProt P19491); assay: Displacement of [3H[AMPA from rat recombinant GluA2(R)o expressed in […] cells; assay type: cell-based
[6] = molecular target: Glutamate receptor ionotropic, kainate 1 (Rattus norvegicus, UniProt P22756); assay: Displacement of [3H[SYM2081 from rat recombinant GluK1(Q)1b expressed in […] cells; assay type: cell-based
[7] = molecular target: T2, Glutamate receptor 1 (Rattus norvegicus, UniProt P19490); assay: Displacement of [3H[AMPA from rat recombinant GluA1o expressed in […] cells; assay type: cell-based
Summary of the method: (§2)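 Competition binding to membranes from Sf9 cells infected with recombinant baculovirus encoding rat flop GluA subunits. Radioligand 2-5 nM (RS)-[3H]AMPA, 12-16 ligand concentrations. At least three experiments, each in triplicate, reported as Ki mean ± SEM.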

[8] = molecular target: T3, Glutamate receptor 4 (Rattus norvegicus, UniProt P19493); assay: Displacement of [3H[AMPA from rat recombinant GluA4o expressed in […] cells; assay type: cell-based; summary of the method: as §2
[9] = molecular target: T4, Glutamate receptor 3 (Rattus norvegicus, UniProt P19492); assay: Displacement of [3H[AMPA from rat recombinant GluA3o expressed in […] cells; assay type: cell-based; summary of the method: as §2
[10] = molecular target: T2, Glutamate receptor 1; assay: Agonist activity at rat recombinant GluA1i expressed in Xenopus laevis oocytes by two-electrode voltage clamp assay; assay type: functional, cell-based, Oocyte
Summary of the method: (§3)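 Rat homomeric flip-isoform GluA subunits expressed in Xenopus laevis oocytes, measured by two-electrode voltage clamp. Highest concentration tested 3 mM. Responses normalized to the maximum response in each oocyte. Three to five experiments per receptor, each in duplicate. EC50 obtained by fitting I = Imax/(1 + (10^logEC50/10^log[A])^nH), giving Imax and Hill coefficient.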

[11] = molecular target: Glutamate NMDA receptor; assay: Displacement of [3H]CGP39653 from NMDA receptor in rat brain membrane; assay type: cell membranes
[12] = molecular target: T1, Glutamate receptor 2; assay: Agonist activity at rat recombinant GluA2(Q)i expressed in Xenopus laevis oocytes by two-electrode voltage clamp assay; assay type: functional, cell-based, Oocyte
Summary of the method: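 Homomeric rat GluA2(Q) flip receptors expressed in Xenopus laevis oocytes and recorded by two-electrode voltage clamp. Agonist-evoked currents were normalised to the maximum response in each oocyte. EC50 was obtained by fitting the concentration-response data to a logistic equation giving Imax and the Hill coefficient.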

[13] = molecular target: T3, Glutamate receptor 4; assay: Agonist activity at rat recombinant GluA4i expressed in Xenopus laevis oocytes by two-electrode voltage clamp assay; assay type: functional, cell-based, Oocyte; summary of the method: as §3
[14] = molecular target: T4, Glutamate receptor 3; assay: Agonist activity at rat recombinant GluA3i expressed in Xenopus laevis oocytes by two-electrode voltage clamp assay; assay type: functional, cell-based, Oocyte; summary of the method: as §3
[15] = molecular target: Glutamate receptor 2 (Homo sapiens, UniProt P42262); assay: Displacement of [3H]AMPA from GluA2-S1S2 receptor
Sequence of Glutamate receptor 2 (Homo sapiens, UniProt P42262) (P42262 whole entry): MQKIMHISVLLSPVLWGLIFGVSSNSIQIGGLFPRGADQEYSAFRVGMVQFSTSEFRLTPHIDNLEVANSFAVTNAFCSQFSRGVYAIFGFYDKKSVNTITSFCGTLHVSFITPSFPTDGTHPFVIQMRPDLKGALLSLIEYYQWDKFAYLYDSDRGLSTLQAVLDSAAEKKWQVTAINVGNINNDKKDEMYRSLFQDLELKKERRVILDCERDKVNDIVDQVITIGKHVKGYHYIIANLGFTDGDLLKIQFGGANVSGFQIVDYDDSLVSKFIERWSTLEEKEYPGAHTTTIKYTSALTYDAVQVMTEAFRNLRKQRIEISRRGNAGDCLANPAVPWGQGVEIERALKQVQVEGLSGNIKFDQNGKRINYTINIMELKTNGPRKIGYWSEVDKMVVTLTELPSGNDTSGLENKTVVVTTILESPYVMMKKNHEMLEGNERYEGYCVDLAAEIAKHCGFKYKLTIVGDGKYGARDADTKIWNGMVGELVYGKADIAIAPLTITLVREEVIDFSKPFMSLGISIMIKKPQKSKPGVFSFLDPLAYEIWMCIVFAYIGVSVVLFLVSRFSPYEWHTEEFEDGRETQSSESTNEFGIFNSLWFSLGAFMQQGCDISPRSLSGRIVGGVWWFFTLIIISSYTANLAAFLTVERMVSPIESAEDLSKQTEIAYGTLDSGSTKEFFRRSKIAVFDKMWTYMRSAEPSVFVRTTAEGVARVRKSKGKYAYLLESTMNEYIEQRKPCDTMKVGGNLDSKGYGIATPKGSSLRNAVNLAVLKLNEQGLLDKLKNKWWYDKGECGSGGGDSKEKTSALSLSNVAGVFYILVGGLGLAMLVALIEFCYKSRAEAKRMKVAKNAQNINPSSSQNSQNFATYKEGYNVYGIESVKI

Sequence of Glutamate receptor ionotropic, kainate 2 (P42260 whole entry): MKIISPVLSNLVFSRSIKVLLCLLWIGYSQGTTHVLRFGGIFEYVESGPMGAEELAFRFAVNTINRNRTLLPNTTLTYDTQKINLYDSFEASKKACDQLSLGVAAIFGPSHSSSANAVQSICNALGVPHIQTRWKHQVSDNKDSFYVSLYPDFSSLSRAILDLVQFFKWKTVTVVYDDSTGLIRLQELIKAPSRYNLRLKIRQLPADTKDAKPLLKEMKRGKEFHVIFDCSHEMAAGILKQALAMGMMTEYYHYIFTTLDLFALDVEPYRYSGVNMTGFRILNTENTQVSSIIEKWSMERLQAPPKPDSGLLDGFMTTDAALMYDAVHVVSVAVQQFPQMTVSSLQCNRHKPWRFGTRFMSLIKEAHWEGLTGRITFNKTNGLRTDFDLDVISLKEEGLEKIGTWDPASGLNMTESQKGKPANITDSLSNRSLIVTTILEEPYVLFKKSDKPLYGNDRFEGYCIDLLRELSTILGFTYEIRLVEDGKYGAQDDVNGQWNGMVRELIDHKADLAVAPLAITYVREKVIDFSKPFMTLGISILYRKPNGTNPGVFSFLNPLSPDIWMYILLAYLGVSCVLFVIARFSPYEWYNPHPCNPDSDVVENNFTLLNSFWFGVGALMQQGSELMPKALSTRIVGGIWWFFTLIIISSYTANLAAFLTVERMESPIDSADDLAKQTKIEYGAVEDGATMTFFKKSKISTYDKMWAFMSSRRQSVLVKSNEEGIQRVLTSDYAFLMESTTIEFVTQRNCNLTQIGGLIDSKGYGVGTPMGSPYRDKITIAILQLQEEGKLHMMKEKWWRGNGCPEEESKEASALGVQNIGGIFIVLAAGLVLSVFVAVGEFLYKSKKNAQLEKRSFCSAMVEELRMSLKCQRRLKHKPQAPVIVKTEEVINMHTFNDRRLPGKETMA
T1 sequence (P19491 whole entry): as the sequence (P42262 whole entry) above, with M191T, T291A, R764G, A852P counted along it
Sequence of Glutamate receptor ionotropic, kainate 3 (P42264 whole entry): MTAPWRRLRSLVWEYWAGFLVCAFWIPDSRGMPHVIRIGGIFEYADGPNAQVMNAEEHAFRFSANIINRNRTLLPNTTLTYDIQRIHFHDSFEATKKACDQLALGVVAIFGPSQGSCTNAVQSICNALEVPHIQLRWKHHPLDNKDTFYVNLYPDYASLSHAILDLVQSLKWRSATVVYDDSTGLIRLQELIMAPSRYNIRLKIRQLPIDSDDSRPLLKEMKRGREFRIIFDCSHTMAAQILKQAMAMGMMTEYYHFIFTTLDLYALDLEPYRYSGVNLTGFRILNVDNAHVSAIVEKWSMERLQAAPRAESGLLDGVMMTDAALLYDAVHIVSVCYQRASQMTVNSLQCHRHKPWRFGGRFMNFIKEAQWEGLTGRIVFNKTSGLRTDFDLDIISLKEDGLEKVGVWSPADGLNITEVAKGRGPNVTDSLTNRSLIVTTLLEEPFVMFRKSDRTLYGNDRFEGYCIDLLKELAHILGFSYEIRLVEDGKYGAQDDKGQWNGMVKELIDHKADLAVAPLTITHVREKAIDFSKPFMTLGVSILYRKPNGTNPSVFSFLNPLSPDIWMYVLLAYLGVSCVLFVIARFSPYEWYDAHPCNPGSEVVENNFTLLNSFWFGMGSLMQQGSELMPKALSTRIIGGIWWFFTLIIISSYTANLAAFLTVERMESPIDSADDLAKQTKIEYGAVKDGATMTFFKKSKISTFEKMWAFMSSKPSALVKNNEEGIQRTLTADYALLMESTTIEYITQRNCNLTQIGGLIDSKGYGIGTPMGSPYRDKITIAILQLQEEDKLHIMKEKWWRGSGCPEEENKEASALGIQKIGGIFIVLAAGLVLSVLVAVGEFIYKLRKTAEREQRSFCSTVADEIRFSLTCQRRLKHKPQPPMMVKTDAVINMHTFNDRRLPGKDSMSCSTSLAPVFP
T4 sequence (P19492 whole entry): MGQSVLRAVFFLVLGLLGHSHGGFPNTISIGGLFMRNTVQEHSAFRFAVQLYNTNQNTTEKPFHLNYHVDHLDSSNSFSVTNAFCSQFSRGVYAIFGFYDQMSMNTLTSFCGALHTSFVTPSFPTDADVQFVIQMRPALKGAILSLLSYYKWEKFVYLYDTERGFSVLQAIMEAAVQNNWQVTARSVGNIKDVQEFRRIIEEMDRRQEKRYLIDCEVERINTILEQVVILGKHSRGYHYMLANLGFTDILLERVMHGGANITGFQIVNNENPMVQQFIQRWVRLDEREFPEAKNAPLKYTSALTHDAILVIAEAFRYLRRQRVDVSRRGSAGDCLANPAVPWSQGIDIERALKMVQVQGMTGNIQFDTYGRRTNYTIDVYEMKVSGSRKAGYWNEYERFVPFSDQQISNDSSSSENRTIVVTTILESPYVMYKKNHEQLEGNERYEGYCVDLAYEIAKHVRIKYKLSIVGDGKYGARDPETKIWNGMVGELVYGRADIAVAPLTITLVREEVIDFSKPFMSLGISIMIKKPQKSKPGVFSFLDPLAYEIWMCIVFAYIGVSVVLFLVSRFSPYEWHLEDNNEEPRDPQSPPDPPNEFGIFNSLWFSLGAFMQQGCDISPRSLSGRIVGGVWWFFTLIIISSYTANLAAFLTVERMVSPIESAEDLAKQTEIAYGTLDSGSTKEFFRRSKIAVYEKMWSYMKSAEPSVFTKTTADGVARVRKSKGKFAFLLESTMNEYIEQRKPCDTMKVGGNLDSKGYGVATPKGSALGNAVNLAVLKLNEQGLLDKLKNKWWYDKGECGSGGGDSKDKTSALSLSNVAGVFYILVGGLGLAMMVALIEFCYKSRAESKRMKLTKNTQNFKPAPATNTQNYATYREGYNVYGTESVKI
Sequence of Glutamate receptor ionotropic, kainate 1 (P22756 whole entry): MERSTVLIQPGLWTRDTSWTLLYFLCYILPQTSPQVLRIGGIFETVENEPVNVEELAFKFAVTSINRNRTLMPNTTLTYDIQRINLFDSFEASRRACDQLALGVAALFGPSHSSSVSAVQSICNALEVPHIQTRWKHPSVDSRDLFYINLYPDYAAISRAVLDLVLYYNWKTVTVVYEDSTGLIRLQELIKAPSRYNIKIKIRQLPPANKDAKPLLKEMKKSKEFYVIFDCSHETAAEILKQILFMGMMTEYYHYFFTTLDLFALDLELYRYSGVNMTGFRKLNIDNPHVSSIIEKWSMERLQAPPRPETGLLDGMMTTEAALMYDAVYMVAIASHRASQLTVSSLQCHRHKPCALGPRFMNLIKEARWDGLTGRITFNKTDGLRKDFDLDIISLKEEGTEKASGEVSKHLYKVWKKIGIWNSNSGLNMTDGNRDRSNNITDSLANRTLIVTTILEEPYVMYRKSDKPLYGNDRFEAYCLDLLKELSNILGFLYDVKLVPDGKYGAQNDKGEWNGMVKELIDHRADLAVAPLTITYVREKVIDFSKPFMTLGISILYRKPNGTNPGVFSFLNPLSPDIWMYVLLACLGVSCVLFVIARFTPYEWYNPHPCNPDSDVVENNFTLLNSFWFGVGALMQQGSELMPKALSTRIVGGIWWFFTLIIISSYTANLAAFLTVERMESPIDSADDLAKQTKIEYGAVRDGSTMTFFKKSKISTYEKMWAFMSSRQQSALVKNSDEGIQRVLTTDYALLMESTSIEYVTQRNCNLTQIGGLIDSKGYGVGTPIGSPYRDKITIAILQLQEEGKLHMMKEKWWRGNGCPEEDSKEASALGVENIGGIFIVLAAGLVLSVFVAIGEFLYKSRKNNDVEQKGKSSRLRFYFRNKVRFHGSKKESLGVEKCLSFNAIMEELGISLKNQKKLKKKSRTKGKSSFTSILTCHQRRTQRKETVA

Compound	Ki [1]	Ki [2]	IC50 [3]	IC50 [4]	Ki [5]	Ki [6]	Ki [7]	Ki [8]	Ki [9]	EC50 [10]	Ki [11]	EC50 [12]	EC50 [13]	EC50 [14]	Ki [15]
Cc1onc(O)c1C[C@H](N)C(=O)O [(S)-AMPA]	42.7 µM	> 1000 µM													
N[C@H](C(=O)O)c1cc(O)no1 [IBOTENIC ACID]	1.74 µM	3.23 µM	> 100 µM	22 µM	> 100 µM	2.43 µM	> 100 µM	> 100 µM	> 100 µM						
NC(Cc1onc(O)c1Cl)C(=O)O (racemic)	90.5 µM	> 100 µM	0.22 µM	> 100 µM	0.37 µM	6.8 µM	0.13 µM	11.9 µM	27.5 µM	4.7 µM	18 µM				
O=C(O)C1NCCc2c1o[nH]c2=O (racemic)	29.8 µM	> 100 µM	0.37 µM	> 100 µM		4.48 µM	0.18 µM	13.5 µM	4.52 µM	82.8 µM	> 100 µM	34.6 µM	> 1000 µM	637 µM	0.108 µM
O=C(O)C1Cc2c(O)noc2CN1 (racemic)	54 µM														0.494 µM
O=C(O)[C@H]1Cc2c(O)noc2CN1		> 100 µM	0.47 µM	> 100 µM		10.1 µM	0.36 µM	0.64 µM	0.84 µM		> 100 µM	22.3 µM			
